{
  "source": "ChEMBL document CHEMBL4130543",
  "about": "“Bacilotetrins A and B, Anti-Staphylococcal Cyclic-Lipotetrapeptides from a Marine-Derived Bacillus subtilis” (J Nat Prod, 2017)",
  "key": {"[1]": {"system": "Staphylococcus aureus", "experiment": "Antibacterial activity against methicillin-resistant Staphylococcus aureus isolate EMRSA-15 after 24 hrs by MTT dye based broth microdilution method", "type": "functional"}, "[2]": {"system": "Staphylococcus aureus", "experiment": "Antibacterial activity against methicillin-resistant Staphylococcus aureus SA1199B after 24 hrs by MTT dye based broth microdilution method", "type": "functional"}, "[3]": {"system": "Staphylococcus aureus", "experiment": "Antibacterial activity against […] after 24 hrs by MTT dye based broth microdilution method", "type": "functional", "conditions": "ATCC 25923, 24 h"}, "[4]": {"system": "Staphylococcus aureus", "experiment": "Antibacterial activity against methicillin-resistant Staphylococcus aureus RN4220 after 24 hrs by MTT dye based broth microdilution method", "type": "functional"}, "[5]": {"system": "Prostatic carcinoma cell", "experiment": "Cytotoxicity against human prostate cancer cells at 3 to 30 ug/ml after 48 hrs by SRB assay", "type": "cell-based", "method_in_brief": "(§1)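 Cells plated in 96-well format with test samples at 30, 10 and 3 μg/mL for 48 h. Adherent cells fixed in 50% (wt/vol) trichloroacetic acid, stained 60 min with 0.4% sulforhodamine B in 1% acetic acid, bound dye dissolved in 10 mM Tris base, absorbance read at 510 nm.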"}, "[6]": {"experiment": "Cytotoxicity against human hepatic cancer cells at 3 to 30 ug/ml after 48 hrs by SRB assay", "type": "cell-based", "method_in_brief": "as §1"}, "[7]": {"system": "Staphylococcus aureus", "experiment": "Antibacterial activity against methicillin-resistant Staphylococcus aureus isolate XU2120 after 24 hrs by MTT dye based broth microdilution method", "type": "functional", "conditions": "isolate XU2120, 24 h"}},
  "note": "The source made the active and inactive calls. No cut-off for these calls is given here.",
  "data": [
    {"smiles": "CCC(C)CC(C)CCCCC[C@@H]1CC(=O)N[C@@H](CC(C)C)C(=O)N[C@@H](CC(C)C)C(=O)N[C@@H](CC(C)C)C(=O)N[C@@H](CCC(=O)O)C(=O)O1", "note": "(some centres undefined)", "values": [
      {"measurement": "MIC", "setting": "[1]", "value": "inactive"},
      {"measurement": "MIC", "setting": "[2]", "value": 32, "unit": "µg/mL"},
      {"measurement": "MIC", "setting": "[3]", "value": 16, "unit": "µg/mL"},
      {"measurement": "MIC", "setting": "[4]", "value": "inactive"},
      {"measurement": "Activity", "setting": "[5]", "value": "Non-Toxic"},
      {"measurement": "Activity", "setting": "[6]", "value": "Non-Toxic"},
      {"measurement": "MIC", "setting": "[7]", "value": 16, "unit": "µg/mL"}
    ]},
    {"smiles": "CCC(C)CCCCCCC[C@@H]1CC(=O)N[C@@H](CC(C)C)C(=O)N[C@@H](CC(C)C)C(=O)N[C@@H](CC(C)C)C(=O)N[C@@H](CCC(=O)O)C(=O)O1", "note": "(some centres undefined)", "values": [
      {"measurement": "MIC", "setting": "[1]", "value": "inactive"},
      {"measurement": "MIC", "setting": "[2]", "value": 8, "unit": "µg/mL"},
      {"measurement": "MIC", "setting": "[3]", "value": 8, "unit": "µg/mL"},
      {"measurement": "MIC", "setting": "[4]; RN4220, 24 h", "value": 32, "unit": "µg/mL"},
      {"measurement": "Activity", "setting": "[5]", "value": "Non-Toxic"},
      {"measurement": "Activity", "setting": "[6]", "value": "Non-Toxic"},
      {"measurement": "MIC", "setting": "[7]", "value": 16, "unit": "µg/mL"}
    ]},
    {"smiles": "CCn1cc(C(=O)O)c(=O)c2cc(F)c(N3CCNCC3)cc21", "note": "[NORFLOXACIN]", "values": [
      {"measurement": "MIC", "setting": "[1]; isolate EMRSA-15, 24 h", "value": 4, "unit": "µg/mL"},
      {"measurement": "MIC", "setting": "[2]", "value": 64, "unit": "µg/mL"},
      {"measurement": "MIC", "setting": "[3]", "value": 16, "unit": "µg/mL"},
      {"measurement": "MIC", "setting": "[4]; RN4220, 24 h", "value": 2, "unit": "µg/mL"},
      {"measurement": "MIC", "setting": "[7]", "value": 16, "unit": "µg/mL"}
    ]}
  ]
}
